The term IC50 denotes the midpoint of a concentration-inhibition curve.

The values that follow come from ChEMBL document CHEMBL1148280, “Design, synthesis, structural studies, biological evaluation, and computational simulations of novel potent AT(1) angiotensin II receptor antagonists based on the 4-phenylquinoline structure” (J Med Chem, 2004).

Each structure is given as a SMILES string.

The target in test [1] is T1, Type-1 angiotensin II receptor B (Rattus norvegicus, UniProt P29089).
T1 sequence (P29089 whole entry): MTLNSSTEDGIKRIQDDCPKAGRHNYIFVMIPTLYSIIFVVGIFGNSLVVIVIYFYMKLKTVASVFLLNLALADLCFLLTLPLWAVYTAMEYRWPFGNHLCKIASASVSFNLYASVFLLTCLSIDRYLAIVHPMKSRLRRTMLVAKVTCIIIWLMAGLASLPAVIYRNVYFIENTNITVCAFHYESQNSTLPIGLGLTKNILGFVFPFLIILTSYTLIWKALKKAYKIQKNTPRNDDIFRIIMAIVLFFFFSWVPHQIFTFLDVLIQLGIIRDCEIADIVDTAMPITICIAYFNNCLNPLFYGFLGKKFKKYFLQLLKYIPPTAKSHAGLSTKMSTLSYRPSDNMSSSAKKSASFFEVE
Kind of test: Binding affinity for rat angiotensin II receptor, type 1.

Test [2] is filed under the species Oryctolagus cuniculus. Kind of test: Inhibition of angiotensin II induced contraction in rabbit aortic strips after 60 minutes contact with the compound. Format: functional. The following applies: Aorta, 1 h. The procedure, abridged:
(§1)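 Rabbit aortic strips under 2 g resting tension, isometric recording, equilibrated 1 h. A cumulative Ang II concentration–response curve was run first, then a 30 min washout. Antagonist or vehicle was added at several concentrations before a submaximal (70–80%) Ang II challenge; contact time differed by line. Percent inhibition was regressed to give IC50 with P = 0.05 fiducial limits.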

Test [3] is filed under the species Oryctolagus cuniculus. The test is described as follows: Inhibition of angiotensin II induced contraction in rabbit aortic strips after 120 minutes contact with the compound. The following applies: Aorta, 2 h. In kind it is functional. Summed up: as §1

`CCCCC(=O)N(Cc1ccc(-c2ccccc2-c2nnn[nH]2)cc1)[C@H](C(=O)O)C(C)C`: the IC50 in test [1] stood at 1.9 nM.

As for `CCCc1nc2c(C)ccnc2n1Cc1ccc(-c2ccccc2-c2nn[nH]n2)cc1`, the IC50 in test [1] is 1 nM.

The molecule `CCCNc1nc2ccccc2c(-c2ccc(Cn3c(CC)nc4c(C)cc(C)nc43)cc2)c1C(=O)O` registered an IC50 in test [1] of 66 nM.

For the molecule `CCc1nc2c(C)cc(C)nc2n1Cc1ccc(-c2c(CC(=O)O)cnc3ccccc23)cc1`, the IC50 in test [1] came to 576 nM. This IC50 is about 8.7-fold higher than that of the molecule before.

`CCCc1nc2c(C)cc(C)nc2n1Cc1ccc(-c2c(C(=O)O)c(Cl)nc3ccccc23)cc1`: in test [1], the IC50 came out at 7.7 nM. Compared with the last molecule, the IC50 is about 75-fold lower.

Turning to `CCCc1nc2c(C)cc(C)nc2n1Cc1ccc(-c2c(C(=O)O)c(O)nc3ccccc23)cc1`, the IC50 in test [1] worked out at 261 nM.

Take `CCCc1nc2c(C)cc(C)nc2n1Cc1ccc(-c2ccccc2-c2nn[nH]n2)cc1`: the IC50 in test [1] is 0.8 nM.

`CCCCc1nc2c(C)cc(C)nc2n1Cc1ccc(-c2c(C(=O)O)c(N)nc3ccccc23)cc1` had an IC50 in test [1] of 13 nM.

For the molecule `CCCc1nc2c(C)cc(C)nc2n1Cc1ccc(-c2c(-c3nn[nH]n3)cnc3ccccc23)cc1`, in test [1], the IC50 came out at 12 nM. This IC50 and that of the molecule before are within 1.5-fold of each other.

In test [1], `CCCCc1nc2c(C)cc(C)nc2n1Cc1ccc(-c2c(C(=O)O)cnc3ccccc23)cc1` yielded an IC50 of 41 nM. This IC50 is about 3.4-fold higher than that of the molecule before.

In the case of `CCc1nc2c(C)cc(C)nc2n1Cc1ccc(-c2c(CC(=O)O)c(Cl)nc3ccccc23)cc1`, the IC50 in test [1] is 215 nM.

`CCCc1nc2c(C)ccnc2n1Cc1ccc(-c2ccncc2-c2nnn[nH]2)cc1`: the IC50 in test [1] turned out to be 4 nM.

`CCCc1nc2c(C)ccnc2n1Cc1ccc(-c2cccnc2-c2nn[nH]n2)cc1`: the IC50 in test [1] was 60 nM.

`CCc1nc2c(C)cc(C)nc2n1Cc1ccc(-c2c(C(=O)O)ccc3ccccc23)cc1` returned an IC50 in test [1] of 33 nM.

In test [1], `CCCc1nc2c(C)cc(C)nc2n1Cc1ccc(-c2c(C(=O)NS(=O)(=O)c3ccc([N+](=O)[O-])cc3)cnc3ccccc23)cc1` displayed an IC50 of 106 nM. Against the preceding molecule, the IC50 is about 3.2-fold higher.

Molecule `CCCN(CCC)c1nc2ccccc2c(-c2ccc(Cn3c(CC)nc4c(C)cc(C)nc43)cc2)c1C(=O)O` gave an IC50 in test [1] of 492 nM.

For `CCCc1nc2c(C)cc(C)nc2n1Cc1ccc(-c2c(C(=O)O)c(C)nc3ccccc23)cc1`, the IC50 in test [2] worked out at 13 nM; in test [1], 9 nM.

`CCc1nc2c(C)cc(C)nc2n1Cc1ccc(-c2c(C(=O)O)c(N)nc3ccccc23)cc1` came in with an IC50 in test [1] of 13 nM.

`CCCCc1nc(CCCC)n(Cc2ccc(-c3ccccc3-c3nnn[nH]3)cc2)n1` displayed an IC50 in test [1] of 5.6 nM.

As to `CCc1nc2c(C)cc(C)nc2n1Cc1ccc(-c2c(-c3nnn[nH]3)cnc3ccccc23)cc1`, the IC50 in test [2] turned out to be 4 nM; in test [1], 6.9 nM; in test [3] it was 2 nM.

On to `CCCCc1nc(CCCC)n(Cc2ccc(-c3ncccc3-c3nnn[nH]3)cc2)n1`, for which, in test [1], the IC50 was 98 nM. That is a double-digit nanomolar value.

With `CCc1nc2c(C)cc(C)nc2n1Cc1ccc(-c2ncccc2-c2nn[nH]n2)cc1`, the IC50 in test [1] turned out to be 18 nM.

As for `CCc1nc2c(C)cc(C)nc2n1Cc1ccc(-c2c(C(=O)O)c(N(C)C)nc3ccccc23)cc1`, the IC50 in test [1] was 29 nM. Against the preceding molecule, the IC50 is about 1.6-fold higher.

Regarding `CCc1nc2c(C)cc(C)nc2n1Cc1ccc(-c2c(C(=O)O)cnc3ccccc23)cc1`, the IC50 in test [1] amounted to 17 nM.

`CCc1nc2c(C)cc(C)nc2n1Cc1ccc(-c2c(C(=O)O)c(NC)nc3ccccc23)cc1` yielded an IC50 in test [1] of 13 nM.

In turn, `CCc1nc2c(C)cc(C)nc2n1Cc1ccc(-c2c(C(=O)O)c3nnnn3c3ccccc23)cc1` showed an IC50 in test [1] of 52 nM.

Consider `CCCc1nc2c(C)cc(C)nc2n1Cc1ccc(-c2c(C(=O)O)c(N)nc3ccccc23)cc1`, for which the IC50 amounted to 3.3 nM in test [2] and 4.2 nM in test [1].

With `CCCCc1nc(CCCC)n(Cc2ccc(-c3cnccc3-c3nnn[nH]3)cc2)n1`, the half-inhibitory concentration (IC50) in test [1] was determined as 150 nM.

Molecule `CCCCc1nc(CCCC)n(Cc2ccc(-c3ccncc3-c3nnn[nH]3)cc2)n1` returned an IC50 in test [1] of 250 nM. Against the preceding molecule, the IC50 is about 1.7-fold higher.

In the case of `CCc1nc2c(C)cc(C)nc2n1Cc1ccc(-c2c(C(=O)O)c(=O)n(C)c3ccccc23)cc1`, the IC50 in test [1] came out at 326 nM; in test [3], 170 nM.

Molecule `CCc1nc2c(C)cc(C)nc2n1Cc1ccc(-c2c(C(=O)O)c(OC)nc3ccccc23)cc1` had a 50% inhibitory concentration (IC50) in test [1] of 74 nM. In other words, the double-digit nanomolar range.

Turning to `CCCCc1nc(CCCC)n(Cc2ccc(-c3cccnc3-c3nnn[nH]3)cc2)n1`, in test [1], the IC50 was 110 nM. This IC50 and that of the molecule before are within 1.5-fold of each other.

`CCc1nc2c(C)cc(C)nc2n1Cc1ccc(-c2ncccc2C(=O)O)cc1` returned an IC50 in test [1] of 819 nM. Against the preceding molecule, the IC50 is about 7.4-fold higher.

On to `CCc1nc2c(C)cc(C)nc2n1Cc1ccc(-c2ccccc2-c2nnn[nH]2)cc1` [L-158809], for which the IC50 in test [1] was determined as 0.4 nM.

As to `CCCCc1nc(Cl)c(CO)n1Cc1ccc(-c2ccccc2-c2nnn[nH]2)cc1` [LOSARTAN], the IC50 in test [2] is 9.9 nM.
